Data reported in ChEMBL document CHEMBL1157624, “Targeting Alzheimer's disease: Novel indanone hybrids bearing a pharmacophoric fragment of AP2238” (Bioorg Med Chem, 2010).

Assays:
Homo sapiens = organism: Homo sapiens; assay: Selectivity ratio of IC50 for human BuChE to human recombinant AChE
Procedure, shortened: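 Ellman assay in 0.1 M potassium phosphate pH 8.0 with 340 µM DTNB, enzyme at 0.02 unit/mL: human recombinant AChE with 550 µM acetylthiocholine, serum-derived human BuChE with 550 µM butyrylthiocholine. Compounds preincubated with enzyme 20 min at 37 °C. IC50 from five-point curves run in triplicate, mean of two experiments. Ratio = IC50 BuChE / IC50 AChE.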

[1] = Inhibition of amyloid beta (1-42) self-aggregation at 10 uM after 24 hrs by thioflavin T-based fluorometric assay
Procedure, shortened: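 Abeta42 from stable 500 µM stock, incubated at final 50 µM in 10 mM phosphate buffer pH 8.0 with 10 mM NaCl, 30 °C for 24 h, with or without compound at 10 µM. Diluted into 50 mM glycine–NaOH pH 8.5 with 1.5 µM thioflavin T. Fluorescence read by 300 s scan at ex 446/em 490 nm, plateau values averaged after ThT background subtraction. % inhibition taken from ± inhibitor intensity ratio.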

Cholinesterase = Cholinesterase (Homo sapiens, UniProt P06276); assay: Inhibition of human BuChE preincubated for 20 mins before substrate addition by Ellman's method
Procedure, shortened: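 Ellman assay using BuChE from human serum at 0.02 unit/mL in 0.1 M potassium phosphate pH 8.0 with 340 µM DTNB. Compound and enzyme preincubated 20 min at 37 °C, then 550 µM butyrylthiocholine iodide added. Blank lacks enzyme. Five concentrations chosen to give 20–80% inhibition, each in triplicate. IC50 read graphically from log concentration vs % inhibition. Mean of two independent measurements.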

Acetylcholinesterase [2] = biological target: T1, Acetylcholinesterase (Homo sapiens, UniProt P22303); assay: Inhibition of human recombinant AChE-induced amyloid beta (1-40) aggregation at 100 uM by thioflavin T fluorescence assay
Procedure, shortened: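 Abeta40, lyophilised from HFIP and dissolved in DMSO, held at final 230 µM. Co-incubated with human recombinant AChE at final 2.30 µM (Abeta:AChE 100:1), with or without inhibitor at final 100 µM. Incubation 24 h at room temperature in 0.215 M sodium phosphate pH 8.0, run in duplicate. ThT read in glycine–NaOH pH 8.5 at ex 446/em 490 nm, subtracting ThT and AChE background. % inhibition = 100 − (IFi/IFo × 100).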

Acetylcholinesterase [3] = biological target: T1, Acetylcholinesterase; assay: Inhibition of human recombinant AChE preincubated for 20 mins before substrate addition by Ellman's method
Acetylcholinesterase [4] = biological target: T1, Acetylcholinesterase; assay: Inhibition of human recombinant AChE-mediated hydrolysis of acetylcholine by Lineweaver-Burke plot analysis
Procedure, shortened: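 Steady-state kinetics on human recombinant AChE with acetylthiocholine as substrate at low concentrations (0.60–0.06 mM) and inhibitor at increasing concentrations (range 0–50 nM). Initial velocities were plotted as 1/v versus 1/[ATCh]. Plots were fitted by weighted least squares, taking the variance of v as a constant percentage of v, to estimate the competitive inhibition constant Ki.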

T1 sequence (P22303 whole entry): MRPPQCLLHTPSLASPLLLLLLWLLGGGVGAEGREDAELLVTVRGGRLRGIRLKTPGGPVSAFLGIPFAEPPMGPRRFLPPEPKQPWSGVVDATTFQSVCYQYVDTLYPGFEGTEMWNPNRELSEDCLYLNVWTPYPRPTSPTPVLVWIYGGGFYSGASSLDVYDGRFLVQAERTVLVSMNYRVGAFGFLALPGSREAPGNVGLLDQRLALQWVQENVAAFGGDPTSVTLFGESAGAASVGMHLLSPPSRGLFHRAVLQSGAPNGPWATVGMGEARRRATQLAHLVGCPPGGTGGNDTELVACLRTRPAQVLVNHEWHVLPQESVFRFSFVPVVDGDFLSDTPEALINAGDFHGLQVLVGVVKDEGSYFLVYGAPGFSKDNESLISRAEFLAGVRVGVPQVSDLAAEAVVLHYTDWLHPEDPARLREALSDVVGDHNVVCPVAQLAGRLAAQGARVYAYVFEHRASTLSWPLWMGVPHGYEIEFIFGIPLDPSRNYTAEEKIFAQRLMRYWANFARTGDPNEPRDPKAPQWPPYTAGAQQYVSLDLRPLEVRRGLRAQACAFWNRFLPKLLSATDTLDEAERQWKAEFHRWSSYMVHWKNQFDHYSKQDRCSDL
Chain of Cholinesterase (P06276 whole entry): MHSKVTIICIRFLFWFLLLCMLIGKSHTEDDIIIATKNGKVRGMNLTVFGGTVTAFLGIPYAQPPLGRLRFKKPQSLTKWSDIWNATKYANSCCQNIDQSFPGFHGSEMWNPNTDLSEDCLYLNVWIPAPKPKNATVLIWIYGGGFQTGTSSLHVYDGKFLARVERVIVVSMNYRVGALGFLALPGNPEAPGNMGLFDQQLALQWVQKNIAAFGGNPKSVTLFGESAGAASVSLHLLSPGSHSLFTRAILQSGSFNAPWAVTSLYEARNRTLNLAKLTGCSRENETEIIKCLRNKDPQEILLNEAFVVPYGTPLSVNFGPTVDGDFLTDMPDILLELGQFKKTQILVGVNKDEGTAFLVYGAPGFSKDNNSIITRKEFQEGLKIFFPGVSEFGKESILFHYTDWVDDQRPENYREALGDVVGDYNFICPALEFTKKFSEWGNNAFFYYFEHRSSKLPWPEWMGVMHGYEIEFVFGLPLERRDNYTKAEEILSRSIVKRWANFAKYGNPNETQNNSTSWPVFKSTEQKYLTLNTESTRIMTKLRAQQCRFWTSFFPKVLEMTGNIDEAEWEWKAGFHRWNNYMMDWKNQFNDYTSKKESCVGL

Compound	Ratio IC50 (Homo sapiens)	inhibition [1] [%]	IC50 (Cholinesterase) [µM]	inhibition (Acetylcholinesterase [2]) [%]	IC50 (Acetylcholinesterase [3]) [µM]	Ki (Acetylcholinesterase [4]) [µM]
COc1cc2cc(-c3ccc(CN(C)Cc4ccccc4)cc3)c(=O)oc2cc1OC	1110	< 5				
CN(Cc1ccccc1)Cc1ccc(/C=C2\Cc3ccc(OCCCCCN4CCCCC4)cc3C2=O)cc1	38.5	27.9	7.7	46.8	0.2	
CCN(Cc1ccccc1)Cc1ccc(/C=C2\Cc3ccc(OC)cc3C2=O)cc1	19.9		98.1		4.93	
CCN(CC)CCCCCCOc1ccc2c(c1)C(=O)/C(=C/c1ccc(CN(C)Cc3ccccc3)cc1)C2	53.9		20.5		0.38	
COc1ccc2c(c1)C(=O)/C(=C/c1ccc(CN(C)Cc3ccccc3)cc1)CC2	25.1		135		5.38	
COc1cc2c(cc1OC)C(=O)/C(=C/c1ccc(CN(C)Cc3ccccc3)cc1)CC2	404		72.8		0.18	
CN(Cc1ccccc1)Cc1ccc(/C=C2\Cc3ccccc3C2=O)cc1	2.55		29.9		11.7	
CCN(CC)CCCOc1ccc2c(c1)C(=O)/C(=C/c1ccc(CN(C)Cc3ccccc3)cc1)C2	9.01		11.9		1.32	
CN(Cc1ccccc1)Cc1ccc(/C=C2\Cc3ccc(OCCCCN4CCOCC4)cc3C2=O)cc1	112		99.8		0.89	
CCN(CC)CCCCCCCOc1ccc2c(c1)C(=O)/C(=C/c1ccc(CN(C)Cc3ccccc3)cc1)C2	64.7		33		0.51	
CCN(CC)CCCOc1ccc2c(c1)C/C(=C\c1ccc(CN(C)Cc3ccccc3)cc1)C2=O	7.08		11.4		1.61	
COc1cc2c(cc1OC)C(=O)/C(=C/c1ccc(CN(C)Cc3ccccc3)cc1)C2	126		144		1.14	
CCN(CC)CCCCOc1ccc2c(c1)C(=O)/C(=C/c1ccc(CN(C)Cc3ccccc3)cc1)C2	3.95		3.52		0.89	
CCN(CC)CCCCCOc1ccc2c(c1)C(=O)/C(=C/c1ccc(CN(C)Cc3ccccc3)cc1)C2	14.2	27.7	2.7	29.7	0.19	
COc1ccc2c(c1)C/C(=C\c1ccc(CN(C)Cc3ccccc3)cc1)C2=O	0.73		21.1		28.7	
CCN(CC)CCCCCOc1ccc2c(c1)CC/C(=C\c1ccc(CN(C)Cc3ccccc3)cc1)C2=O	144	26.4	8.05	42.9	0.056	
CCN(CC)CCCCOc1ccc2c(c1)C/C(=C\c1ccc(CN(C)Cc3ccccc3)cc1)C2=O	5.8		22.9		3.95	
CN(Cc1ccccc1)Cc1ccc(/C=C2\Cc3ccc(OCCCCN4CCCCC4)cc3C2=O)cc1	55.5		10		0.18	
CN(Cc1ccccc1)Cc1ccc(/C=C2\CCc3cc(OCCCCCN4CCCCC4)ccc3C2=O)cc1	96.3	26.9	5.01	48.3	0.052	0.0611
COc1cc2c(cc1OC)C(=O)C(CC1CCN(Cc3ccccc3)CC1)C2 (stereo not given)		< 5				
COc1ccc2c(c1)C(=O)/C(=C/c1ccc(CN(C)Cc3ccccc3)cc1)C2	12.6	< 5	7.93	< 5	0.63	
CCN(CC)CCOc1ccc2c(c1)C(=O)/C(=C/c1ccc(CN(C)Cc3ccccc3)cc1)C2	7.77		11.9		1.53	
CCN(CC)CCOc1ccc2c(c1)C/C(=C\c1ccc(CN(C)Cc3ccccc3)cc1)C2=O	7.76		22.5		2.9	
COc1ccc2c(c1)CC/C(=C\c1ccc(CN(C)Cc3ccccc3)cc1)C2=O	820		90.3		0.11	
